How the values were obtained:
[1] = biological target: T1, Adrenergic receptor alpha-1 (Rattus norvegicus, UniProt P15823+P23944+P43140); experiment: Binding affinity (Ki) at Alpha-1 adrenergic receptor using rat brain cells with prazosin (0.20 nM) as a radioligand and […] as a blank agent; format: cell-based
T1 sequence (P15823 whole entry): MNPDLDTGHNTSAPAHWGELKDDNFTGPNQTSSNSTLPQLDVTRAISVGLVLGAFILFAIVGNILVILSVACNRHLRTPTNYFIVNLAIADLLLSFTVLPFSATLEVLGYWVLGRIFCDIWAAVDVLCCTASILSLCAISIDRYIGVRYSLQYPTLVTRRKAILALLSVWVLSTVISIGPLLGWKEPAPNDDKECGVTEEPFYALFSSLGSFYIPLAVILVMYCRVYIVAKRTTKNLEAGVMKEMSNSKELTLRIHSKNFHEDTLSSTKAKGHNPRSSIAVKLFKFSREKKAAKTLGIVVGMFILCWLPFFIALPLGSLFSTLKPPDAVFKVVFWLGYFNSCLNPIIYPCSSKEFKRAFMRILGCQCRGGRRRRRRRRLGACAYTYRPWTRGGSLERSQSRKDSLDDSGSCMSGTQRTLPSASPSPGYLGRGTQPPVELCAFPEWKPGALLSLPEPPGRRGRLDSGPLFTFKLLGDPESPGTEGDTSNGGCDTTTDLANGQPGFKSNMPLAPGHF
T1 sequence (P23944 whole entry): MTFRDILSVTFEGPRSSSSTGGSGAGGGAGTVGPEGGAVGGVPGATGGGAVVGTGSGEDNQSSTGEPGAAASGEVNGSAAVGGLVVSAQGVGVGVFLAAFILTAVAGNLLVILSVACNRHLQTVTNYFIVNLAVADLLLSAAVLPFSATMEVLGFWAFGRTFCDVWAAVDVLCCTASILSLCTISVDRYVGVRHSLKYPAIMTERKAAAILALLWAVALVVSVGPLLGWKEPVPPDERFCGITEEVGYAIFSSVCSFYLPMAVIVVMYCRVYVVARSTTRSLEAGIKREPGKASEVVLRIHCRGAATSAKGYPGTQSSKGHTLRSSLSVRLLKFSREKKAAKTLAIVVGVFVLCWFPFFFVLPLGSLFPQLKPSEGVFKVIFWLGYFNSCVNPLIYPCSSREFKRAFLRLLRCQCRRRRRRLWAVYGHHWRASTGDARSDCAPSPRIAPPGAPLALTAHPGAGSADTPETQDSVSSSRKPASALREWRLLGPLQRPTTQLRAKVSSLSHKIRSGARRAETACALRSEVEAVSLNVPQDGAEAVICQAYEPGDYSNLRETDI
T1 sequence (P43140 whole entry): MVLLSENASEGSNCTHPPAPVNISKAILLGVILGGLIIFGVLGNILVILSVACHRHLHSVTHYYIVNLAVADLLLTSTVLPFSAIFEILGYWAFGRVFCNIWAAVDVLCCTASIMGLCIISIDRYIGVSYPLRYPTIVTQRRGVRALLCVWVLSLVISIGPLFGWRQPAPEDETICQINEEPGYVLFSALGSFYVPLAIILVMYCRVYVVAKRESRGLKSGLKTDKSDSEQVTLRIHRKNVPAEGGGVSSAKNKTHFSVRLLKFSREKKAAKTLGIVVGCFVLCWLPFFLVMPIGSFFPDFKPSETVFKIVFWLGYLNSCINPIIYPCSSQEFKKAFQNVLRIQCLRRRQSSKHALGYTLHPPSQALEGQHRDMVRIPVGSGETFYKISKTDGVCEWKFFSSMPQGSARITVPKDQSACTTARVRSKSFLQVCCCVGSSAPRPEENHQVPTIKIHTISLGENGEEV
Summary of the method: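 Whole rat brain homogenate (excluding cerebellum) incubated with 0.20 nM [3H]prazosin, 30 °C, 30 min. Nonspecific binding defined with 2 µM phentolamine. Filtration harvest, tritium counted by scintillation. Screened at 1 and 10 µM; ≥6 concentrations if ≥30% inhibition at 1 µM. IC50 from curve fit, converted to Ki by Cheng-Prusoff using the radioligand Kd.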

[2] = biological target: T2, 5-hydroxytryptamine receptor 2C (Homo sapiens, UniProt P28335); experiment: Tested on transfected cell membranes selectively expressing human 5-hydroxytryptamine 2C receptor using [3H]mesulergine
T2 sequence (P28335 whole entry): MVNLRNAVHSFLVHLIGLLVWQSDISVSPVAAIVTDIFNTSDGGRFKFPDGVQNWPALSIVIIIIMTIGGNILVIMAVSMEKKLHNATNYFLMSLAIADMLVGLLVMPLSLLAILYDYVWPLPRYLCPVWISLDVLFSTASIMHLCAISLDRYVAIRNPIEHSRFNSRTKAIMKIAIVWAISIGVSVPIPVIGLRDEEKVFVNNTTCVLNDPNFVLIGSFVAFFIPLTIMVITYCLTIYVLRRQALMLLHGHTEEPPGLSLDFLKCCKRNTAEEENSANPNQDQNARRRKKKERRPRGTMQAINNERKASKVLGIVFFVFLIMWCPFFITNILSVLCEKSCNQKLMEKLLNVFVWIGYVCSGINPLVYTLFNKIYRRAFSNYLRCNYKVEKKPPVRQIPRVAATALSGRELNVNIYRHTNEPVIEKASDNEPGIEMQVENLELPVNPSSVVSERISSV
Summary of the method: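 Transfected cell membranes expressing human 5-HT2C, incubated with 0.80 nM [3H]mesulergine at room temperature for 60 min. Nonspecific binding with 10 µM clozapine. Filtration and scintillation counting. IC50 ± SE from concentration-inhibition curves, converted to Ki by Cheng-Prusoff using the radioligand Kd.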

[3] = biological target: 5-hydroxytryptamine receptor 6 (Homo sapiens, UniProt P50406); experiment: Tested on cell membranes from transfected cells selectively expressing human 5-hydroxytryptamine 6 receptor incubated with 1 nM [3H]LSD
Summary of the method: (§1)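 Membranes (1-10 µg protein) from transfected cells expressing human 5-HT6 or 5-HT7, incubated with 1 nM [3H]LSD, room temperature, 90 min, in the dark. 10 µM clozapine as blank. Filter harvest and tritium counting. IC50 from multi-concentration competition, converted to Ki via Cheng-Prusoff.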

[4] = biological target: 5-hydroxytryptamine receptor 7 (Homo sapiens, UniProt P34969); experiment: Tested on cell membranes from transfected cells selectively expressing human 5-hydroxytryptamine 7 receptor incubated with 1 nM [3H]LSD; summary of the method: as §1
[5] = biological target: T3, Adrenergic receptor alpha-2 (Rattus norvegicus, UniProt P22086+P19328+P22909); experiment: Binding affinity (Ki) at Alpha-2 adrenergic receptor homogenates of whole rat brain were incubated [3H]MK-912 for 80 min at room temperature, using […] as the blank agent; format: tissue-based
T3 sequence (P22086 whole entry): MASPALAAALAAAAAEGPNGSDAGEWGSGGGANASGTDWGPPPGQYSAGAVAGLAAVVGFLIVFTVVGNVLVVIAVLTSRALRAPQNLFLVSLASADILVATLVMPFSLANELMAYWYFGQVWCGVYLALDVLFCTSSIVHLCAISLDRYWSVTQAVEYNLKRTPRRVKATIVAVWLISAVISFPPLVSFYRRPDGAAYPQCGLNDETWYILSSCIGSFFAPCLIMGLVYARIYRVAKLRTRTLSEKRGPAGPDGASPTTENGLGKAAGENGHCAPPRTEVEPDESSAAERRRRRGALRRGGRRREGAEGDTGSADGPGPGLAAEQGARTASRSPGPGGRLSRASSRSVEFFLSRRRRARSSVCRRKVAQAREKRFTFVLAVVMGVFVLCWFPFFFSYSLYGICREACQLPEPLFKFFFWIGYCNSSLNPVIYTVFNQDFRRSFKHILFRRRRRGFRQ
T3 sequence (P19328 whole entry): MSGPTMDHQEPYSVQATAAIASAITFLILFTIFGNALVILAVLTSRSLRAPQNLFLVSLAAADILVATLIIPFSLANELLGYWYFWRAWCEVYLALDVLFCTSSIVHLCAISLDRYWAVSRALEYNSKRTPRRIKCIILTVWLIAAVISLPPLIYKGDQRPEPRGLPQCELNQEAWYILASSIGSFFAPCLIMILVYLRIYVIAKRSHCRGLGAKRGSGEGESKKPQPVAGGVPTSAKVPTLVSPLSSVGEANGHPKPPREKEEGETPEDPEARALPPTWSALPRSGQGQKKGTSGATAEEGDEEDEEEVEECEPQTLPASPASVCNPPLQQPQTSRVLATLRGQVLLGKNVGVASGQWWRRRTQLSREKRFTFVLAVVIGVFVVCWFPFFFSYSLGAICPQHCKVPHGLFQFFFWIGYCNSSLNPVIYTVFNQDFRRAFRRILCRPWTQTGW
T3 sequence (P22909 whole entry): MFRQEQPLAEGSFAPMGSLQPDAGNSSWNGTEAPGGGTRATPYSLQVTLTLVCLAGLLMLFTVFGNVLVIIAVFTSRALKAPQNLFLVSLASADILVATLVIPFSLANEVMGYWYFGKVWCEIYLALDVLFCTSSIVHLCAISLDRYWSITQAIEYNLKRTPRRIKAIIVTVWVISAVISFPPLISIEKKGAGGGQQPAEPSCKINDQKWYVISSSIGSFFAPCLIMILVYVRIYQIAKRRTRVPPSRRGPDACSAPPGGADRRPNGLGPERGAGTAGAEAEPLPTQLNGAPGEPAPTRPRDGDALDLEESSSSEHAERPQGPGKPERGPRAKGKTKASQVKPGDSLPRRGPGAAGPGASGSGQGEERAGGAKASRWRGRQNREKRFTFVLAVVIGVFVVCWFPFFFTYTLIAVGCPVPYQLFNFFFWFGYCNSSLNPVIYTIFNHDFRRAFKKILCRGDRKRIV
Summary of the method: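 Whole rat brain homogenate (minus cerebellum) with 1.0 nM [3H]MK-912, 80 min at room temperature. 10 µM phentolamine defines nonspecific binding. Filter harvest and scintillation counting. Concentration-inhibition curves (≥6 concentrations) give IC50 ± SE, converted to Ki via Cheng-Prusoff with the radioligand's apparent Kd.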

[6] = biological target: T4, 5-hydroxytryptamine receptor 2A (Homo sapiens, UniProt P28223); experiment: Tested on genetically transfected COS7 cell membranes selectively expressing human 5-hydroxytryptamine 2A receptor, using [3H]ketanserin as radioligand; format: cell-based, COS-7
Summary of the method: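 Membranes of transfected COS-7 cells expressing human 5-HT2A, with 1.0 nM [3H]ketanserin, room temperature, 60 min. 10 µM altanserin as blank. Filtration and scintillation counting. Competition curves over ≥6 concentrations yield IC50 ± SE. Ki obtained by Cheng-Prusoff from the radioligand apparent Kd.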

[7] = biological target: D(2) dopamine receptor (Rattus norvegicus, UniProt P61169); experiment: Binding affinity (Ki) at Dopamine receptor D2 using rat caudate cells with nemonapride (0.075 nM) as a radioligand and […] as a blank agent
Summary of the method: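 Rat caudate-putamen homogenate incubated with 75 pM [3H]nemonapride at 30 °C for 90 min. Nonspecific binding defined with 10 µM haloperidol. Bound radioactivity collected on glass fiber filters and counted. IC50 ± SE from ≥6-concentration inhibition curves, converted to Ki by Cheng-Prusoff using the radioligand Kd.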

[8] = biological target: T1, Adrenergic receptor alpha-1; experiment: Binding affinity at Alpha-1 adrenergic receptor using rat forebrain cells with prazosin (0.20 nM) as radioligand and […] as blank agent
[9] = biological target: T1, Adrenergic receptor alpha-1; experiment: Binding affinity (Ki) at Alpha-1 adrenergic receptor using rat forebrain cells with prazosin (0.20 nM) as a radioligand and […] as a blank agent
[10] = biological target: T4, 5-hydroxytryptamine receptor 2A; experiment: Binding affinity against 5-hydroxytryptamine 2A receptor in humans
Summary of the method: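 Membranes of transfected COS-7 cells expressing human 5-HT2A, with 1.0 nM [3H]ketanserin, room temperature, 60 min. 10 µM altanserin as blank. Filtration and scintillation counting. Ki obtained by Cheng-Prusoff from the radioligand apparent Kd.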

D(2) dopamine receptor, sequence (P61169 whole entry): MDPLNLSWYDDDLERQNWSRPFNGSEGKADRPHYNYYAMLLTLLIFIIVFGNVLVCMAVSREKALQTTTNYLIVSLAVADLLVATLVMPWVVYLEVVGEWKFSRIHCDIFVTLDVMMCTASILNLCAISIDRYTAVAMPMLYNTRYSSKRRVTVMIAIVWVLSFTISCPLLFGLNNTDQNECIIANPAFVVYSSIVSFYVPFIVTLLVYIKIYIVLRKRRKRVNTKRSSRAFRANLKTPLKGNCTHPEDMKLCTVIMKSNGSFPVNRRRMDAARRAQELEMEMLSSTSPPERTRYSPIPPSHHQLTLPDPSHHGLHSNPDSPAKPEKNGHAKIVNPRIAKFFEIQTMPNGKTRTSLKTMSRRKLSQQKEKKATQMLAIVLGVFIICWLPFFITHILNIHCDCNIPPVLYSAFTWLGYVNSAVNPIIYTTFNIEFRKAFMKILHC
T4 sequence (P28223 whole entry): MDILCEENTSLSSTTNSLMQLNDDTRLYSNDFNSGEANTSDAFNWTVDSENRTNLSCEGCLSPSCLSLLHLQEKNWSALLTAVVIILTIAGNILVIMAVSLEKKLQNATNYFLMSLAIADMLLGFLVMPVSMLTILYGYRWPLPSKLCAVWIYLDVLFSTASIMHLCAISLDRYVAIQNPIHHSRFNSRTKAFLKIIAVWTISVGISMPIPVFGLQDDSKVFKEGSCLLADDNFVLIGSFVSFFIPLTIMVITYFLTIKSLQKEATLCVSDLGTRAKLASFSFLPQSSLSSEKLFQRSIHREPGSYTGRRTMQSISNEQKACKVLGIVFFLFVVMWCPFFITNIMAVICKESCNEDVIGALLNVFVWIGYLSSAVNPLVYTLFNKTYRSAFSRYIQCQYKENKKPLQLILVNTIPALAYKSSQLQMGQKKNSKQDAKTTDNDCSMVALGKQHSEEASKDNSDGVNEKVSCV
5-hydroxytryptamine receptor 6, sequence (P50406 whole entry): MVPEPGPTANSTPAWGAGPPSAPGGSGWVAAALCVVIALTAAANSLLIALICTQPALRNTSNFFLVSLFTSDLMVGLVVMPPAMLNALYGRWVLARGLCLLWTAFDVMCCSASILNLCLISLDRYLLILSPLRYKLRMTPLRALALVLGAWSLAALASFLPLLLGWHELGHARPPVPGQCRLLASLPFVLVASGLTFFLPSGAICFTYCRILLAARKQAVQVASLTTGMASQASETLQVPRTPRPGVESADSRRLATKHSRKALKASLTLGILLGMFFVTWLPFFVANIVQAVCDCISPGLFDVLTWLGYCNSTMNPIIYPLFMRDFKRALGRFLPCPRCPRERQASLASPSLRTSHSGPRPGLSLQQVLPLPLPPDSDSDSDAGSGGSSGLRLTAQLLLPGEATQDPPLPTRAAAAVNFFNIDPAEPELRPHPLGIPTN
5-hydroxytryptamine receptor 7, sequence (P34969 whole entry): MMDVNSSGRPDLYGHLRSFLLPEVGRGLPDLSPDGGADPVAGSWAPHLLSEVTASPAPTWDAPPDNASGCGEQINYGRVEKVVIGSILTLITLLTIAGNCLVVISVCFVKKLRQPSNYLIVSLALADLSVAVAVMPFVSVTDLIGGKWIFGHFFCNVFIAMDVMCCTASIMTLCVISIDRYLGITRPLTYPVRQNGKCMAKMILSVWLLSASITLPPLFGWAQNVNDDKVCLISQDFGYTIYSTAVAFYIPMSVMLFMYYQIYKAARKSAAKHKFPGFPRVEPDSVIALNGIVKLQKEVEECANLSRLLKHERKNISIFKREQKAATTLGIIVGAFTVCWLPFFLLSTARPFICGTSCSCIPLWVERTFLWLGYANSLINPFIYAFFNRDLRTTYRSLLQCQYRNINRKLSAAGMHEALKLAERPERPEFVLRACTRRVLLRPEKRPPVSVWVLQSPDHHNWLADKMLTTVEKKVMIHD

SMILES | Ki [2] [nM] | Ki [3] [nM] | Ki [4] [nM] | Ki [5] [nM] | Ki [6] [nM] | Ki [7] [nM] | other results
O=C(c1ccc(F)cc1)C1CCN(CCc2cccc(I)c2)CC1 | 16.6 | 48.9 | 8.76 | 244 | 0.51 | 51.8 | Ki [1]: 4.92 nM
OC(c1ccc(F)cc1)C1CCN(CCc2ccc(I)cc2)CC1 (stereo not drawn) |  |  |  |  | 32.1 |  | 
OC(c1ccc(F)cc1)C1CCN(CCc2ccc(F)cc2)CC1 (stereo not drawn) | 503 | > 10000 | 1340 | 1032 | 1.63 | > 10000 | Ki [8]: 303 nM
OC(c1ccc(F)cc1)C1CCN(Cc2ccccc2I)CC1 (stereo not drawn) |  |  |  |  | > 10000 |  | 
O=C(c1ccc(F)cc1)C1CCN(CCc2ccc(I)cc2)CC1 | 144 | 300 | 7.32 | 381 | 3.62 | 176 | Ki [9]: 26.1 nM
O=[N+]([O-])c1ccc(C(O)C2CCN(CCc3ccccc3)CC2)cc1 (stereo not drawn) |  |  |  |  | 1.15 |  | 
O=C(c1ccc(F)cc1)C1CCN(CCc2ccccc2I)CC1 | 35.5 | 138 | 3.68 | 140 | 1.95 | 1.3 | Ki [8]: 24.8 nM
O=C(c1ccc(F)cc1)C1CCN(Cc2cccc(I)c2)CC1 |  |  |  |  | 12.7 |  | 
OC(c1ccc(F)cc1)C1CCN(CCc2cccc(I)c2)CC1 (stereo not drawn) |  |  |  |  | 13.1 |  | 
OC(c1ccc(F)cc1)C1CCN(Cc2cccc(I)c2)CC1 (stereo not drawn) |  |  |  |  | > 10000 |  | 
O=C(c1ccc([N+](=O)[O-])cc1)C1CCN(CCc2ccccc2)CC1 |  |  |  |  | 9.34 |  | 
O=C(c1ccc(F)cc1)C1CCN(Cc2ccccc2I)CC1 |  |  |  |  | 191 |  | 
O=C(c1ccc(F)cc1)C1CCN(Cc2ccc(I)cc2)CC1 |  |  |  |  | 227 |  | 
OC(c1ccc(F)cc1)C1CCN(CCc2ccccc2I)CC1 (stereo not drawn) | 28.6 | 430 | 101 | 813 | 0.91 | > 10000 | Ki [9]: 108 nM
OC(c1ccc(F)cc1)C1CCN(Cc2ccc(I)cc2)CC1 (stereo not drawn) |  |  |  |  | > 10000 |  | 
O=C(c1ccc(F)cc1)C1CCN(CCc2ccc(F)cc2)CC1 | 493 | 3000 | 63 | 614 | 9.54 | 453 | Ki [8]: 33.6 nM
O=C(c1ccc(F)cc1)C1CCN(CCn2c(=S)[nH]c3ccccc3c2=O)CC1 [ALTANSERIN] |  |  |  |  |  |  | Ki [10]: 0.3 nM

Source: ChEMBL document CHEMBL1135426, “Synthesis, receptor potency, and selectivity of halogenated diphenylpiperidines as serotonin 5-HT2A ligands for PET or SPECT brain imaging” (J Med Chem, 2002)
